This passage reports IC50 and viability results from ChEMBL document CHEMBL4368863, “Evaluation of novel N'-(3-hydroxybenzoyl)-2-oxo-2H-chromene-3-carbohydrazide derivatives as potential HIV-1 integrase inhibitors” (Medchemcomm, 2019).

In general, IC50 refers to the point on the concentration scale where inhibition reaches its midpoint.

Some results are limits rather than exact numbers.

The target of data set [1] is Human immunodeficiency virus type 1 integrase (Human immunodeficiency virus 1, UniProt Q7ZJM1). Briefly: Inhibition of HIV1 subtype C recombinant integrase strand transfer activity preincubated for 45 mins with double-stranded biotinylated donor DNA followed by addition of double stranded FITC-labelled target DNA and measured after 60 mins relative to control.
A short description of data set [2]: Cytotoxicity against human HeLa cells assessed as cell viability at 25 uM after 48 hrs by resazurin dye-based fluorescence assay. The settings on record: read-out: Activity. The method in brief: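 HeLa cells seeded at 6.7 × 10^4 per well in DMEM with 10% foetal bovine serum and penicillin/streptomycin/amphotericin B. Grown 24 h at 37 °C, 5% CO2, then exposed to compound at 25 μM final for 48 h. Resazurin added and fluorescence read (Ex 560/Em 590 nm) after 2–4 h more. Viability expressed as % of no-compound control wells.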

Chain of Human immunodeficiency virus type 1 integrase (Q7ZJM1 whole entry): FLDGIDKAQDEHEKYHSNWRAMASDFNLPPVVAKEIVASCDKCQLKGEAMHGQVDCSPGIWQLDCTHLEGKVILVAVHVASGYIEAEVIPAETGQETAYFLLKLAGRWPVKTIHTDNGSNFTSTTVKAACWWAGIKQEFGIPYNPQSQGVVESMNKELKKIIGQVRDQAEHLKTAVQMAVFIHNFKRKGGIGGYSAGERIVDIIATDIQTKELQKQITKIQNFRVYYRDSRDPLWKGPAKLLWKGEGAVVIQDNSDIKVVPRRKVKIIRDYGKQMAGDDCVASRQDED

For `COc1ccc(O)c(C(=O)NNC(=O)c2cc3cccc(OC)c3oc2=O)c1`, the half-inhibitory concentration (IC50) in data set [1] was determined as 901 nM. Further, the viability at 48 h, 25 µM in data set [2] was over 70%.

Consider `O=C(NNC(=O)c1cc2cc(Br)ccc2oc1=O)c1cc(Cl)ccc1O`, for which the 50% inhibitory concentration (IC50) in data set [1] turned out to be 175 nM. Moreover, the viability at 48 h, 25 µM in data set [2] is over 70%.

Consider `COc1cccc2cc(C(=O)NNC(=O)c3cc(Cl)ccc3O)c(=O)oc12`, for which the IC50 in data set [1] was 23 nM. In addition, the viability at 48 h, 25 µM in data set [2] was over 70%.

Consider `COc1ccc(O)c(C(=O)NNC(=O)c2cc3cc(Br)ccc3oc2=O)c1`, for which, in data set [1], the IC50 is 163 nM. Besides, the viability at 48 h, 25 µM in data set [2] is over 70%.

With `COc1cccc(C(=O)NNC(=O)c2cc3cc(Br)ccc3oc2=O)c1O`, the viability at 48 h, 25 µM in data set [2] is over 70%.

For `COc1ccc(O)c(C(=O)NNC(=O)c2cc3ccccc3oc2=O)c1`, the half-maximal inhibitory concentration (IC50) in data set [1] came to 5800 nM. Also, in data set [2], the viability at 48 h, 25 µM is over 70%.

On to `CCOc1cccc2cc(C(=O)NNC(=O)c3cc(OC)ccc3O)c(=O)oc12`, for which, in data set [1], the 50% inhibitory concentration (IC50) came to 592 nM. Moreover, the viability at 48 h, 25 µM in data set [2] was over 70%.

Regarding `O=C(NNC(=O)c1cc2cc(Cl)ccc2oc1=O)c1ccccc1O`, the IC50 in data set [1] is 13 nM. In data set [2], the viability at 48 h, 25 µM is over 70%.

In the case of `O=C(NNC(=O)c1cc2ccccc2oc1=O)c1ccccc1O`, the IC50 in data set [1] was determined as 70 nM. Further, in data set [2], the viability at 48 h, 25 µM is over 70%.

Regarding `CCOc1cccc2cc(C(=O)NNC(=O)c3cc(Cl)ccc3O)c(=O)oc12`, the IC50 in data set [1] is 31 nM. The viability at 48 h, 25 µM in data set [2] is over 70%.

For the molecule `CCOc1cccc2cc(C(=O)NNC(=O)c3ccccc3O)c(=O)oc12`, in data set [1], the IC50 was found to be 104 nM. Further, the viability at 48 h, 25 µM in data set [2] was over 70%.

As to `CCOc1cccc2cc(C(=O)NNC(=O)c3cccc(OC)c3O)c(=O)oc12`, in data set [2], the viability at 48 h, 25 µM is over 70%.

On to `O=C(NNC(=O)c1cc2ccccc2oc1=O)c1cc(Cl)ccc1O`, for which the IC50 in data set [1] was determined as 33 nM. Also, the viability at 48 h, 25 µM in data set [2] was over 70%.

For `COc1cccc(C(=O)NNC(=O)c2cc3cc(Cl)ccc3oc2=O)c1O`, the viability at 48 h, 25 µM in data set [2] was over 70%.

Take `COc1cccc(C(=O)NNC(=O)c2cc3cccc(OC)c3oc2=O)c1O`: in data set [2], the viability at 48 h, 25 µM was over 70%.

As for `COc1ccc(O)c(C(=O)NNC(=O)c2cc3cc(Cl)ccc3oc2=O)c1`, the half-inhibitory concentration (IC50) in data set [1] came out at 605 nM. Also, the viability at 48 h, 25 µM in data set [2] is over 70%.

`O=C(NNC(=O)c1cc2cc(Br)ccc2oc1=O)c1ccccc1O`: the IC50 in data set [1] came out at 14 nM. Also, the viability at 48 h, 25 µM in data set [2] was over 70%.

On to `O=C(NNC(=O)c1cc2cc(Cl)ccc2oc1=O)c1cc(Cl)ccc1O`, for which, in data set [1], the IC50 was 41 nM. In addition, the viability at 48 h, 25 µM in data set [2] was over 70%.

Consider `COc1cccc2cc(C(=O)NNC(=O)c3ccccc3O)c(=O)oc12`, for which, in data set [1], the 50% inhibitory concentration (IC50) came out at 47 nM. The viability at 48 h, 25 µM in data set [2] was over 70%.

For `COc1cccc(C(=O)NNC(=O)c2cc3ccccc3oc2=O)c1O`, in data set [2], the viability at 48 h, 25 µM was over 70%.
